From ChEMBL document CHEMBL1156546, “Synthesis and positive inotropic activity of N-(4,5-dihydro-[1,2,4]triazolo[4,3-a]quinolin-7-yl)-2-(piperazin-1-yl)acetamide derivatives” (2008)
The source made the active and inactive calls. No cut-off for these calls is given here.

Assays:
[1] = species on record: Oryctolagus cuniculus; assay: Inotropic effect on isolated rabbit heart assessed as increase in left atrium stroke volume; assay type: functional; parameters: concentration or dose not given beside the values
In short: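 Isolated perfused rabbit left atrium, HEPES buffer pH 7.4 (mM: 118 NaCl, 4.7 KCl, 2.5 CaCl2, 1.2 MgCl2, 25 NaHCO3, 10 glucose, 10 HEPES; 0.1% BSA) pumped at 1.25 mL/min. 60 min stabilization, pacing 1.5 Hz. Single dose 3×10^-5 M (DMSO stock diluted in buffer) after control cycle; 12-min cycles, stroke volume read every 2 min. Reported as % stroke volume increase, means ± SE, ANOVA.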

[2] = species on record: Oryctolagus cuniculus; assay: Chronotropic effect on isolated rabbit heart assessed as change in heart beats; assay type: functional
In short: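 Heart rate measured in isolated rabbit hearts from the electrocardiogram in a volume conduction model. Samples at 3×10^-5 M, dissolved in DMSO and diluted in HEPES buffer. Rate recorded before (control) and after sample. Means ± SE, repeated measures compared by ANOVA, P < 0.05.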

Row | Compound | Activity ([1]; Cardiac atrium) | Activity [1] | Activity [2]
1 | Cc1nnc2n1-c1ccc(NC(=O)CN3CCN(C(=O)c4cccc(Cl)c4)CC3)cc1CC2 | inactive | – | –
2 | Cc1[nH]c(=O)c(C#N)cc1-c1ccncc1 [MILRINONE] | – | 4.7% | –
3 | O=C(CN1CCN(Cc2ccc3c(c2)OCO3)CC1)Nc1ccc2c(c1)CCc1nnc(Cc3ccccc3)n1-2 | – | 5.2% | 89.2 bpm
4 | Cc1cccc(C(=O)N2CCN(CC(=O)Nc3ccc4c(c3)CCc3nnc(Cc5ccccc5)n3-4)CC2)c1 | – | 0.5% | –
5 | Cc1nnc2n1-c1ccc(NC(=O)CN3CCN(C(=O)c4ccccc4)CC3)cc1CC2 | inactive | – | –
6 | Cc1ccc(C(=O)N2CCN(CC(=O)Nc3ccc4c(c3)CCc3nnc(Cc5ccccc5)n3-4)CC2)cc1 | – | 0.7% | –
7 | O=C(CN1CCN(C(=O)c2ccccc2)CC1)Nc1ccc2c(c1)CCc1nnc(Cc3ccccc3)n1-2 | inactive | – | –
8 | Cc1nnc2n1-c1ccc(NC(=O)CN3CCN(Cc4ccccc4)CC3)cc1CC2 | inactive | – | –
9 | Cc1nnc2n1-c1ccc(NC(=O)CN3CCN(Cc4ccccc4Br)CC3)cc1CC2 | inactive | – | –
10 | COc1ccc(C(=O)N2CCN(CC(=O)Nc3ccc4c(c3)CCc3nnc(C)n3-4)CC2)cc1OC | – | 5.3% | 129.2 bpm
11 | O=C(CN1CCN(Cc2ccccc2)CC1)Nc1ccc2c(c1)CCc1nnc(Cc3ccccc3)n1-2 | – | 13.2% | 109.3 bpm
12 | COc1ccc(CN2CCN(CC(=O)Nc3ccc4c(c3)CCc3nnc(C)n3-4)CC2)cc1 | – | 10.1% | 105.6 bpm
13 | Cc1cccc(C(=O)N2CCN(CC(=O)Nc3ccc4c(c3)CCc3nnc(C)n3-4)CC2)c1 | – | 8.8% | –
14 | CC(=O)N1CCN(CC(=O)Nc2ccc3c(c2)CCc2nnc(C)n2-3)CC1 | inactive | – | –
15 | Cc1nnc2n1-c1ccc(NC(=O)CN3CCN(C(=O)c4cccc([N+](=O)[O-])c4)CC3)cc1CC2 | inactive | – | –
16 | COc1cc(CN2CCN(CC(=O)Nc3ccc4c(c3)CCc3nnc(C)n3-4)CC2)ccc1OCc1ccccc1 | – | 9% | 111.5 bpm
17 | Cc1nnc2n1-c1ccc(NC(=O)CN3CCN(Cc4ccc5c(c4)OCO5)CC3)cc1CC2 | – | 5.1% | 136.9 bpm
18 | O=C(CN1CCN(C(=O)c2cccc(Cl)c2)CC1)Nc1ccc2c(c1)CCc1nnc(Cc3ccccc3)n1-2 | – | 2.4% | –
19 | Cc1nnc2n1-c1ccc(NC(=O)CN3CCN(C(=O)c4ccc([N+](=O)[O-])cc4)CC3)cc1CC2 | inactive | – | –
20 | Cc1ccc(C(=O)N2CCN(CC(=O)Nc3ccc4c(c3)CCc3nnc(C)n3-4)CC2)cc1 | – | 1.3% | –
